Legend:
[1] = test system: Human immunodeficiency virus 1; assay: Antiviral activity against HIV I strain (LAV) in human peripheral blood mononuclear (PBM) cells; format: functional, organism-based
In short: (§1)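 Human PBM cells from normal donors, mitogen-stimulated for 3 days (10⁶ cells/mL), were infected with HIV-1 LAV at about 100 TCID₅₀/mL. Drugs at various concentrations were added about 45 min post-infection, in fungizone-free medium. On day 5, virus was pelleted from the clarified supernatant and its reverse transcriptase activity measured. EC₅₀ came from the median effect method, and active compounds were retested with different donor cells.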

[2] = Cytotoxic effect in uninfected human peripheral blood mononuclear (PBM) cells
[3] = Antiviral activity against HIV I strain (LAV) in human peripheral blood mononuclear (PBM) cells; Range is 0.081 - 0.22; format: functional; in short: as §1
[4] = Antiviral activity against HIV I strain (LAV) in human peripheral blood mononuclear (PBM) cells; Range is 0.66 - 1.19; format: functional; in short: as §1
[5] = Antiviral activity against HIV I strain (LAV) in human peripheral blood mononuclear (PBM) cells; Range is 0.056 - 1.00; format: functional; in short: as §1
[6] = Antiviral activity against HIV I strain (LAV) in human peripheral blood mononuclear (PBM) cells; Range is 68.3 - 79.9; format: functional; in short: as §1
[7] = test system: Moloney murine leukemia virus; assay: Antiviral activity against Moloney murine leukemia virus; format: functional; details: read-out: ED50 (the source's name)
[8] = Antiviral activity against HIV-1 in human peripheral blood mononuclear (PBM) cells; format: functional; details: read-out: ED50 (the source's name)
[9] = Antiviral activity against HIV I strain (LAV) in human peripheral blood mononuclear (PBM) cells; Range is 0.18 - 0.46; format: functional
[10] = Antiviral activity against HIV I strain (LAV) in human peripheral blood mononuclear (PBM) cells; Range is 0.009 - 0.04; format: functional; in short: as §1
[11] = Antiviral activity against HIV I strain (LAV) in human peripheral blood mononuclear (PBM) cells; Range is 0.002 - 0.009; format: functional; in short: as §1

Cc1cn([C@H]2C[C@H](O)[C@@H](CN=[N+]=[N-])O2)c(=O)[nH]c1=O
EC50 [1]: 8.6 µM
IC50 [2]: > 100 µM

Cc1cn([C@H]2C[C@H](I)[C@@H](CO)O2)c(=O)[nH]c1=O
EC50 [1]: 46.3 µM
IC50 [2]: > 100 µM

O=c1ccn([C@H]2CC[C@@H](CO)O2)c(=O)[nH]1
EC50 [1]: 96.8 µM

CCc1cn(C2C[C@@H](I)[C@@H](CO)O2)c(=O)[nH]c1=O (stereo partly specified)
EC50 [1]: 86 µM
IC50 [2]: > 100 µM

O=c1ccn(C2C[C@@H](I)[C@@H](CO)O2)c(=O)[nH]1 (stereo partly specified)
EC50 [1]: 12.1 µM
IC50 [2]: > 100 µM

CCCc1cn(C2C[C@@H](N=[N+]=[N-])[C@@H](CO)O2)c(=O)[nH]c1=O (stereo partly specified)
EC50 [1]: 63 µM
IC50 [2]: > 100 µM

CCc1cn(C2C[C@@H](O)[C@@H](CN)O2)c(=O)[nH]c1=O (stereo partly specified)
EC50 [1]: 94.3 µM
IC50 [2]: > 10 µM

[N-]=[N+]=N[C@@H]1CC(c2cnc(O)nc2O)O[C@@H]1CO (stereo partly specified)
EC50 [1]: > 100 µM
IC50 [2]: > 100 µM

[N-]=[N+]=N[C@H]1C[C@H](n2cc(Br)c(=O)[nH]c2=O)O[C@@H]1CO
EC50 [1]: 1.04 µM
IC50 [2]: > 100 µM

Cc1cn([C@H]2C[C@H](N=[N+]=[N-])[C@@H](CO)O2)c(=O)nc1N
EC50 [3]: 0.081 µM
IC50 [2]: > 200 µM

[N-]=[N+]=N[C@H]1C[C@H](n2ccc(N)nc2=O)O[C@@H]1CO
EC50 [4]: 0.66 µM
IC50 [2]: > 400 µM

CCc1cn([C@H]2C[C@H](N=[N+]=[N-])[C@@H](CO)O2)c(=O)[nH]c1=O
EC50 [5]: 0.056 µM
IC50 [2]: 1000 µM

CCc1cn([C@H]2CC[C@@H](CO)O2)c(=O)[nH]c1=O
EC50 [1]: 4.9 µM
IC50 [2]: > 100 µM

N[C@H]1C[C@H](n2ccc(=O)[nH]c2=O)O[C@@H]1CO
EC50 [1]: 60 µM
IC50 [2]: > 100 µM

Nc1ncc([C@H]2CC[C@@H](CO)O2)c(O)n1
EC50 [1]: > 100 µM
IC50 [2]: > 100 µM

OC[C@@H]1C=C[C@H](c2cnc(O)nc2O)O1
EC50 [1]: > 100 µM
IC50 [2]: > 100 µM

CCc1cn([C@H]2C=C[C@@H](CO)O2)c(=O)[nH]c1=O
EC50 [1]: 75.7 µM
IC50 [2]: > 100 µM

Cc1cn([C@H]2C[C@H](O)[C@@H](CN)O2)c(=O)[nH]c1=O
EC50 [1]: 77.4 µM
IC50 [2]: > 100 µM

[N-]=[N+]=N[C@@H]1CC(n2cc(I)c(=O)[nH]c2=O)O[C@@H]1CO (stereo partly specified)
EC50 [1]: 1.14 µM
IC50 [2]: > 100 µM

CCc1cn(C2C[C@@H](N)[C@@H](CO)O2)c(=O)[nH]c1=O (stereo partly specified)
EC50 [1]: 54.9 µM
IC50 [2]: > 100 µM

[N-]=[N+]=N[C@@H]1CC(n2cc(/C=C/Br)c(=O)[nH]c2=O)O[C@@H]1CO (stereo partly specified)
EC50 [1]: > 100 µM
IC50 [2]: > 100 µM

CCc1cn(C2C[C@@H](O)[C@@H](CN=[N+]=[N-])O2)c(=O)[nH]c1=O (stereo partly specified)
EC50 [1]: > 100 µM
IC50 [2]: > 100 µM

[N-]=[N+]=NC[C@H]1OC(n2ccc(=O)[nH]c2=O)C[C@H]1O (stereo partly specified)
EC50 [1]: > 100 µM
IC50 [2]: > 100 µM

NC[C@H]1OC(n2ccc(=O)[nH]c2=O)C[C@H]1O (stereo partly specified)
EC50 [1]: > 100 µM
IC50 [2]: > 100 µM

Cc1cn([C@H]2CC[C@@H](CO)O2)c(=O)[nH]c1=O
EC50 [1]: 0.17 µM
IC50 [2]: > 100 µM

O=c1ccn([C@H]2C=C[C@@H](CO)O2)c(=O)[nH]1
IC50 [2]: > 100 µM
EC50 [6]: 68.3 µM

Cc1cn([C@H]2C[C@H](N)[C@@H](CO)O2)c(=O)[nH]c1=O [3-AMINO- 3-DEOXYTHYMIDINE]
EC50 [1]: > 100 µM
IC50 [2]: > 100 µM

[N-]=[N+]=N[C@H]1C[C@H](n2ccc(=O)[nH]c2=O)O[C@@H]1CO [NAVURIDINE]
EC50 [7]: 52 µM
IC50 [2]: 1000 µM
EC50 [8]: 0.178 µM
EC50 [9]: 0.18 µM

Cc1cn([C@H]2C=C[C@@H](CO)O2)c(=O)[nH]c1=O [STAVUDINE]
EC50 [10]: 0.009 µM
IC50 [2]: 70 µM

Cc1cn([C@H]2C[C@H](N=[N+]=[N-])[C@@H](CO)O2)c(=O)[nH]c1=O [ZIDOVUDINE]
EC50 [11]: 0.002 µM
IC50 [2]: 200 µM

From ChEMBL document CHEMBL1124420, “Structure-activity relationships of pyrimidine nucleosides as antiviral agents for human immunodeficiency virus type 1 in peripheral blood mononuclear cells” (J Med Chem, 1989)
